≈ marks a conversion by molar mass, not a printed value. Calls of active or inactive are those of the source. The calls are words filed in the database; no cut-off is given here.

Assay [1] deals with Staphylococcus epidermidis. Kind of assay: Antibacterial activity against Staphylococcus epidermidis by broth dilution method. It is filed as functional. The procedure, abridged:
(§1)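 Compounds and reference drugs were dissolved as stocks in 50% DMSO–water, then serially diluted twofold with culture medium, with bacterial inoculum added […], and the MIC was determined. Only compounds that gave a growth-inhibition zone in a prior agar cup diffusion screen went on to this broth dilution test.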

In assay [2] the test system is Klebsiella pneumoniae. Kind of assay: Antibacterial activity against Klebsiella pneumoniae by broth dilution method. It is filed as functional. The procedure, abridged:
as §1
On the technique in general: In broth dilution the organism is exposed to a series of concentrations in liquid medium.

Assay [3] concerns Bacillus subtilis. Kind of assay: Antibacterial activity against Bacillus subtilis by broth dilution method. It is filed as functional. The procedure, abridged:
as §1

For assay [4], the system named is Rhizopus arrhizus. Kind of assay: Antifungal activity against Rhizopus oryzae by agar cup diffusion method. It is filed as functional, organism-based.
Assay [5] has as its system Aspergillus niger. The experiment in a line: Antifungal activity against Aspergillus niger by agar cup diffusion method. It is filed as functional, organism-based.
Assay [6] deals with Saccharomyces cerevisiae. Kind of assay: Antifungal activity against Saccharomyces cerevisiae by agar cup diffusion method. It is filed as functional, organism-based.
The subject of assay [7] is Candida albicans. The experiment in a line: Antifungal activity against Candida albicans by agar cup diffusion method. It is filed as functional, organism-based.
The subject of assay [8] is Pseudomonas aeruginosa. The experiment in a line: Antibacterial activity against Pseudomonas aeruginosa by broth dilution method. It is filed as functional. An outline of the steps:
as §1

The test system of assay [9] is Staphylococcus aureus. Kind of assay: Antibacterial activity against Staphylococcus aureus by broth dilution method. It is filed as functional. An outline of the steps:
as §1

Assay [10] concerns Escherichia coli. The experiment in a line: Antibacterial activity against Escherichia coli by broth dilution method. It is filed as functional. An outline of the steps: as §1
The nature of assay [11]: Inhibition of bovine N-acetyl-beta-D-glucosaminidase. Set-up: species or system Bos taurus.

Usually MIC stands for the least concentration at which growth counts as inhibited. For `CC1(C)OC(c2nc(-c3ccccc3)c(-c3ccccc3)n2Cc2ccccc2)[C@H]([C@@H](O)[C@H]2COC(C)(C)O2)O1` (some centres not stated), the MIC in [1] was determined as 150 µg/mL (≈ 277 µM); in [2], 75 µg/mL (≈ 139 µM); in assay [3], 75 µg/mL (≈ 139 µM); in assay [8], 37.5 µg/mL (≈ 69.4 µM); in assay [9], 75 µg/mL (≈ 139 µM); in assay [10] it was 75 µg/mL (≈ 139 µM). The result in assay [4], in assay [5], in assay [6] and in [7] was inactive.

In the case of `Cc1ccc(-n2c([C@H]3O[C@@H]4OC(C)(C)O[C@@H]4[C@H]4OC(C)(C)O[C@H]43)nc(-c3ccccc3)c2-c2ccccc2)cc1`, the MIC in [1] stood at 75 µg/mL (≈ 139 µM); in assay [2], 75 µg/mL (≈ 139 µM); in assay [3], 37.5 µg/mL (≈ 69.6 µM); in assay [8], 75 µg/mL (≈ 139 µM); in assay [9], 37.5 µg/mL (≈ 69.6 µM); in [10] it was 75 µg/mL (≈ 139 µM). Also, the result in [4], in assay [5], in [6] and in [7] was inactive.

The Ki is a measure of affinity in units of concentration, obtained from inhibition or displacement. In turn, `CC(=O)N[C@H]1c2nc(CC(=O)O)cn2[C@H](CO)[C@H](O)[C@@H]1O` [NAGSTATIN] registered a Ki in assay [11] of 4 nM.

With `CC1(C)OC[C@H](c2nc(-c3ccccc3)c(-c3ccccc3)n2-c2ccc(F)cc2)O1`, the MIC in assay [1] turned out to be 75 µg/mL (≈ 181 µM); in [2], 75 µg/mL (≈ 181 µM); in [3] it was 75 µg/mL (≈ 181 µM); in assay [8], 37.5 µg/mL (≈ 90.5 µM); in assay [9], 75 µg/mL (≈ 181 µM); in [10], 37.5 µg/mL (≈ 90.5 µM). Also, the result in [4], in assay [5], in assay [6] and in assay [7] was inactive.

As for `CN[C@@H]1[C@H](O[C@H]2[C@H](O[C@H]3[C@H](O)[C@@H](O)[C@H](N=C(N)N)[C@@H](O)[C@@H]3N=C(N)N)O[C@@H](C)[C@]2(O)C=O)O[C@@H](CO)[C@H](O)[C@H]1O` (stereo in doubt) [STREPTOMYCIN], the MIC came to 1.56 µg/mL (≈ 2.69 µM) in assay [1]; 3.12 µg/mL (≈ 5.37 µM) in assay [2]; 6.25 µg/mL (≈ 10.7 µM) in assay [3]; 3.12 µg/mL (≈ 5.37 µM) in assay [8]; 1.56 µg/mL (≈ 2.69 µM) in assay [9]; 2.35 µg/mL (≈ 4.04 µM) in assay [10].

For the compound `CC1(C)O[C@H]2O[C@H](c3nc(-c4ccccc4)c(-c4ccccc4)n3Cc3ccccc3)[C@H](O)[C@H]2O1`, the MIC in assay [1] worked out at 150 µg/mL (≈ 320 µM); in assay [2], 75 µg/mL (≈ 160 µM); in assay [3], 150 µg/mL (≈ 320 µM); in assay [8] it was 37.5 µg/mL (≈ 80 µM); in assay [9] it was 150 µg/mL (≈ 320 µM); in assay [10], 150 µg/mL (≈ 320 µM). Also, the result in [4], in [5], in assay [6] and in [7] was inactive.

For `Cc1cccc(-n2c(C3OC(C)(C)O[C@H]3[C@@H](O)[C@H]3COC(C)(C)O3)nc(-c3ccccc3)c2-c2ccccc2)c1` (some centres not stated), the MIC in assay [1] came to 75 µg/mL (≈ 139 µM); in assay [2] it was 150 µg/mL (≈ 277 µM); in assay [3], 150 µg/mL (≈ 277 µM); in [8], 37.5 µg/mL (≈ 69.4 µM); in assay [9], 150 µg/mL (≈ 277 µM); in assay [10], 75 µg/mL (≈ 139 µM). In addition, the outcome in assay [4], in assay [5], in assay [6] and in assay [7] was inactive.

In the case of `Cc1ccc(-n2c([C@H]3COC(C)(C)O3)nc(-c3ccccc3)c2-c2ccccc2)cc1`, the MIC is 75 µg/mL (≈ 183 µM) in assay [1]; 75 µg/mL (≈ 183 µM) in assay [2]; 150 µg/mL (≈ 365 µM) in [3]; 150 µg/mL (≈ 365 µM) in assay [8]; 150 µg/mL (≈ 365 µM) in assay [9]; 75 µg/mL (≈ 183 µM) in assay [10]. The result in assay [4], in assay [5], in assay [6] and in assay [7] was inactive.

On to `OC[C@@H](O)[C@@H](O)[C@@H](O)[C@H](O)c1nc(-c2ccccc2)c(-c2ccccc2)n1Cc1ccccc1`, for which the MIC in assay [1], in assay [2], in assay [3], in assay [8], in [9] and in assay [10] was 75 µg/mL (≈ 163 µM) in each case. The result in [4], in assay [5], in [6] and in [7] was inactive.

As for `CC1(C)OC(c2nc(-c3ccccc3)c(-c3ccccc3)n2-c2ccc(F)cc2)[C@H]([C@@H](O)[C@H]2COC(C)(C)O2)O1` (some centres not stated), the MIC in assay [1] is 150 µg/mL (≈ 275 µM); in assay [2], 75 µg/mL (≈ 138 µM); in [3], 150 µg/mL (≈ 275 µM); in assay [8], 75 µg/mL (≈ 138 µM); in assay [9], 150 µg/mL (≈ 275 µM); in assay [10], 75 µg/mL (≈ 138 µM). Also, the result in assay [4], in assay [5], in [6] and in [7] was inactive.

For `Cc1ccc(-n2c(C3OC(C)(C)O[C@H]3[C@@H](O)[C@H]3COC(C)(C)O3)nc(-c3ccccc3)c2-c2ccccc2)cc1` (some centres not stated), the MIC worked out at 150 µg/mL (≈ 277 µM) in assay [1]; 75 µg/mL (≈ 139 µM) in assay [2]; 75 µg/mL (≈ 139 µM) in assay [3]; 75 µg/mL (≈ 139 µM) in [8]; 75 µg/mL (≈ 139 µM) in assay [9]; 75 µg/mL (≈ 139 µM) in [10]. The outcome in assay [4], in assay [5], in assay [6] and in assay [7] was inactive.

The record behind these values is ChEMBL document CHEMBL1143111, “Synthesis and antimicrobial activity of novel C-linked imidazole glycoconjugates” (Bioorg Med Chem Lett, 2008).
